Measurements collected from several papers.
Protocols differ between the studies behind these lines.
Target: RAC-beta serine/threonine-protein kinase (AKT2, Homo sapiens, UniProt P31751)

SMILES	assay	setting	remaining binding
CC(=O)N1CCC(c2ccc(C(=O)NC(=N)N)cc2C(F)(F)F)CC1	cell-free assay, competition with immobilised ligand	1 µM	99%
O=C(NCCCN1CCOCC1)c1ccc(Nc2nccc(-c3cc4ccccc4s3)n2)cc1	binding, competition with immobilised ligand	1 µM	87%
COc1cnc(Nc2cccc(S(N)(=O)=O)c2)nc1N1CCN(c2ccccc2)C(=O)C1	binding, competition with immobilised ligand	1 µM	100%
COc1ccnn2ncc(-c3ccnc(N(C)C)n3)c12	binding	1 µM	100%
O=C(O)[C@H]1[C@H](Cn2nnc3ccccc3c2=O)CC[C@@H]1C(=O)c1ccc(OCCC2CCOCC2)cc1	cell-free assay, competition with immobilised ligand	1 µM	88%
COc1ncc2cc3ccccc3nc2c1C#N	cell-free assay, competition with immobilised ligand	5 µM	95%
F[C@@H]1CCN(c2nccc(-c3cnn4ncccc34)n2)C1	binding	1 µM	86%
COc1ccc2c(O[C@@H]3C[C@H]4C(=O)N[C@]5(C(=O)O)CC5/C=C\CCCCC[C@H](NC(=O)OC5CCCC5)C(=O)N4C3)cc(-c3csc(NC(=O)C(C)C)n3)nc2c1C (stereo partly drawn)	cell-free assay, competition with immobilised ligand	1 µM	89%
CN(C)c1nccc(-c2cnn3ncccc23)n1	binding	1 µM	100%
C[C@@H]1CN(c2ccc3ncc(-c4ccc5[nH]nc(C6CC6)c5c4)n3n2)C[C@H](C)O1	binding, competition with immobilised ligand	0.5 µM	97%
c1cnn2ncc(-c3ccnc(N4CCC45COC5)n3)c2c1	binding	1 µM	96%
CN(C)c1ncnc(-c2ccc3nc(Nc4cc(CN5CCN(C(=O)CC(F)(F)F)CC5)ccn4)[nH]c3c2)c1Cl	cell-free assay, competition with immobilised ligand	1 µM	95%
O=C(c1ccc(Nc2ncc(Cl)c(-c3ccc(Cl)s3)n2)cc1)N1CCC(N2CCCC2)CC1	binding, competition with immobilised ligand	1 µM	89%
c1cncc(-c2cccc(Nc3nccc(NC4CCCCC4)n3)c2)c1	binding, competition with immobilised ligand	10 µM	62%
O=C(c1ccc(Nc2nccc(-c3cc4ccccc4s3)n2)cc1)N1CCC(N2CCCC2)CC1	binding, competition with immobilised ligand	1 µM	100%
CNC(=O)[C@@H]1CC[C@@H](n2c(-c3ccc4cnccc4c3)nc3ccc(C(=O)NCc4cccc(C(N)=O)c4)cc32)C1	binding, competition with immobilised ligand	1 µM	100%
O=C(Nc1c[nH]nc1C(=O)NC1CCNCC1)c1cc(F)cc(F)c1	binding, competition with immobilised ligand	1 µM	87%
C[C@H]1CCN(c2nccc(-c3cnn4ncccc34)n2)C1	binding	1 µM	100%
CC(C)CC(=O)N1CCc2nc(-c3ccc(Br)cc3)nc(N(C)Cc3ccccc3)c2C1	cell-free assay, competition with immobilised ligand	0.1 µM	100%
CC1CCCN1c1nccc(-c2cnn3ncccc23)n1 (stereo not drawn)	binding	1 µM	100%
N#CC1(c2ccccn2)CCN(Cc2cc(C(=O)N3CCCC3)c(=O)n3ccccc23)CC1	cell-free assay, competition with immobilised ligand	1 µM	84%
N[C@@H]1CCN(c2nccc(-c3cnn4ncccc34)n2)C1	binding	1 µM	100%
C=CC(=O)N1CCC(C(=O)NCC(=O)N2CCN(c3nc(-c4cnc(N)nc4C(F)F)nc(N4CCOCC4)n3)CC2)CC1	binding, competition with immobilised ligand	1 µM	100%
Cc1nc(N2CC[C@@H](O)C2)ncc1-c1cc(C(F)(F)F)cc2[nH]ncc12	binding, competition with immobilised ligand	1 µM	87%
